In ChEMBL document CHEMBL4130550, “Antiproliferative Dimeric Aporphinoid Alkaloids from the Roots of Thalictrum cultratum” (J Nat Prod, 2017):
Calls of active or inactive are those of the source. The calls are words filed in the database; no cut-off is given here.

Assays:
HL-60 [1] = assay: Antiproliferative activity against human HL60 cells after 72 hrs by tryphan blue staining based hematocytometric method; type: functional, cell-based; details: HL-60, 72 h
Summary of the method: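 HL-60 (ATCC) in RPMI-1640 with 10% heat-inactivated FBS, 1 mM glutamine and penicillin/streptomycin, 37 °C, 5% CO2. Cells at 4.5 × 10^4 cells/mL are exposed to a concentration gradient (DMSO stock diluted in absolute EtOH) for 72 h. Trypan blue is added and total cells are counted on a hematocytometer. IC50 is the mean of three parallel experiments. Negative reference is 0.1% DMSO.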

PC-3 = assay: Antiproliferative activity against human PC3 cells by MTT assay; type: functional, cell-based
Summary of the method: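 PC-3 (ATCC) in supplemented RPMI-1640 with 10% FBS at 37 °C, 5% CO2. Log-phase cells get graded concentrations in triplicate. MTT (5 mg/mL solution) is added for a further 4 h, then dissolved in DMSO and read at 490 nm. IC50 is from the average of three parallel experiments. Negative reference is 0.1% DMSO.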

HL-60 [2] = assay: Cell cycle arrest in human HL60 cells assessed as accumulation at G1 phase at 0.06 uM after 24 hrs by propidium iodide staining based flow cytometric method (reference value: 43.32%); type: functional
HL-60 [3] = assay: Cell cycle arrest in human HL60 cells assessed as accumulation at G1 phase at 0.3 uM after 24 hrs by propidium iodide staining based flow cytometric method (reference value: 43.32%); type: functional
HL-60 [4] = assay: Cell cycle arrest in human HL60 cells assessed as accumulation at G2 phase at 0.3 uM after 24 hrs by propidium iodide staining based flow cytometric method (reference value: 30.93%); type: functional
HL-60 [5] = assay: Cell cycle arrest in human HL60 cells assessed as accumulation at S phase at 0.3 uM after 24 hrs by propidium iodide staining based flow cytometric method (reference value: 25.75%); type: functional
HL-60 [6] = assay: Cell cycle arrest in human HL60 cells assessed as accumulation at G1 phase at 1.5 uM after 24 hrs by propidium iodide staining based flow cytometric method (reference value: 43.32%); type: functional
HL-60 [7] = assay: Cell cycle arrest in human HL60 cells assessed as accumulation at G2 phase at 1.5 uM after 24 hrs by propidium iodide staining based flow cytometric method (reference value: 30.93%); type: functional
HL-60 [8] = assay: Cell cycle arrest in human HL60 cells assessed as accumulation at S phase at 1.5 uM after 24 hrs by propidium iodide staining based flow cytometric method (reference value: 25.75%); type: functional
HL-60 [9] = assay: Induction of morphological changes in human HL60 cells assessed as cell shrinkage at 0.06 to 1.5 uM after 24 hrs by Hoechst 33258 staining based fluorescence microscopic analysis; type: functional
HL-60 [10] = assay: Induction of morphological changes in human HL60 cells assessed as chromatin condensation at 0.06 to 1.5 uM after 24 hrs by Hoechst 33258 staining based fluorescence microscopic analysis; type: functional, cell-based
HL-60 [11] = assay: Induction of apoptosis in human HL60 cells assessed as late apoptotic cells at 0.06 uM after 24 hrs by Annexin-V-APC/7-AAD staining based flow cytometric method (reference value: 1.99%); type: functional
Summary of the method: (§1)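 HL-60 are seeded overnight in six-well plates, then treated in triplicate with 0.06, 0.3 or 1.5 μM, or untreated, for 24 h. Cells are washed in PBS and taken up in annexin V binding buffer. Annexin V-APC is added for 15 min in the dark at 25 °C, and 7-AAD just before flow cytometry. Early apoptosis is annexin V-APC only; late apoptosis is annexin V-APC/7-AAD.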

HL-60 [12] = assay: Induction of apoptosis in human HL60 cells assessed as necrotic cells at 0.06 uM after 24 hrs by Annexin-V-APC/7-AAD staining based flow cytometric method (reference value: 0.44%); type: functional; summary of the method: as §1
HL-60 [13] = assay: Induction of apoptosis in human HL60 cells assessed as live cells at 0.3 uM after 24 hrs by Annexin-V-APC/7-AAD staining based flow cytometric method (reference value: 95.31%); type: functional; summary of the method: as §1
HL-60 [14] = assay: Induction of apoptosis in human HL60 cells assessed as early apoptotic cells at 0.3 uM after 24 hrs by Annexin-V-APC/7-AAD staining based flow cytometric method (reference value: 2.26%); type: functional; summary of the method: as §1
HL-60 [15] = assay: Induction of apoptosis in human HL60 cells assessed as necrotic cells at 0.3 uM after 24 hrs by Annexin-V-APC/7-AAD staining based flow cytometric method (reference value: 0.44%); type: functional; summary of the method: as §1
HL-60 [16] = assay: Induction of apoptosis in human HL60 cells assessed as necrotic cells at 1.5 uM after 24 hrs by Annexin-V-APC/7-AAD staining based flow cytometric method (reference value: 0.44%); type: functional; summary of the method: as §1
HL-60 [17] = assay: Induction of apoptosis in human HL60 cells after 24 hrs by Annexin-V-APC/7-AAD staining based flow cytometric method; type: functional, cell-based; summary of the method: as §1
HL-60 [18] = assay: Induction of apoptosis in human HL60 cells assessed as live cells at 1.5 uM after 24 hrs by Annexin-V-FITC/propidium iodide staining based flow cytometric method (reference value: 94.19%); type: functional
HL-60 [19] = assay: Induction of apoptosis in human HL60 cells assessed as early apoptotic cells at 1.5 uM after 24 hrs by Annexin-V-FITC/propidium iodide staining based flow cytometric method (reference value: 2.8%); type: functional
HL-60 [20] = assay: Induction of apoptosis in human HL60 cells assessed as late apoptotic cells at 1.5 uM after 24 hrs by Annexin-V-FITC/propidium iodide staining based flow cytometric method (reference value: 2.53%); type: functional
HL-60 [21] = assay: Induction of apoptosis in human HL60 cells assessed as late apoptotic cells at 1.5 uM after 48 hrs by Annexin-V-FITC/propidium iodide staining based flow cytometric method (reference value: 2.53%); type: functional
HL-60 [22] = assay: Induction of apoptosis in human HL60 cells assessed as necrotic cells at 1.5 uM after 48 hrs by Annexin-V-FITC/propidium iodide staining based flow cytometric method (reference value: 0.47%); type: functional
HL-60 [23] = assay: Induction of apoptosis in human HL60 cells assessed as live cells at 1.5 uM after 72 hrs by Annexin-V-FITC/propidium iodide staining based flow cytometric method (reference value: 94.19%); type: functional
HL-60 [24] = assay: Induction of apoptosis in human HL60 cells at 1.5 uM by Annexin-V-FITC/propidium iodide staining based flow cytometric method; type: functional, cell-based; details: TDE = time-dependent effect
HL-60 [25] = assay: Induction of mitochondrial membrane potential loss in human HL60 cells assessed as collapse of the mitochondrial membrane potential at 0.06 uM after 24 hrs by JC1 staining based flow cytometric method (reference value: 0.58%); type: functional
HL-60 [26] = assay: Induction of mitochondrial membrane potential loss in human HL60 cells assessed as intact mitochondrial membrane potential at 0.06 uM after 24 hrs by JC1 staining based flow cytometric method (reference value: 99.42%); type: functional
HL-60 [27] = assay: Induction of mitochondrial membrane potential loss in human HL60 cells assessed as collapse of the mitochondrial membrane potential at 0.3 uM after 24 hrs by JC1 staining based flow cytometric method (reference value: 0.58%); type: functional
HL-60 [28] = assay: Induction of mitochondrial membrane potential loss in human HL60 cells assessed as intact mitochondrial membrane potential at 1.5 uM after 24 hrs by JC1 staining based flow cytometric method (reference value: 99.42%); type: functional

IC50 (HL-60 [1]): 1.08 µM
IC50 (PC-3): 5.59 µM
Compound: COc1cc2c(c(Oc3ccc(C[C@H]4c5cc(OC)c6c(c5CCN4C)OCO6)cc3)c1OC)C[C@H]1c3c(c(OC)c(OC)c(OC)c3-2)CCN1C
Activity (HL-60 [2]): 44.01%
Activity (HL-60 [3]): 36.01%
Activity (HL-60 [4]): 21.47%
Activity (HL-60 [5]): 42.51%
Activity (HL-60 [6]): 33.02%
Activity (HL-60 [7]): 18.53%
Activity (HL-60 [8]): 48.45%
Activity (HL-60 [9]): Active
Activity (HL-60 [10]): Active
Activity (HL-60 [11]): 8.18%
Activity (HL-60 [12]): 3.77%
Activity (HL-60 [13]): 69.73%
Activity (HL-60 [14]): 22.76%
Activity (HL-60 [15]): 1.2%
Activity (HL-60 [16]): 7.28%
Activity (HL-60 [17]): Dose-dependent effect
Activity (HL-60 [18]): 76.15%
Activity (HL-60 [19]): 14.79%
Activity (HL-60 [20]): 8.92%
Activity (HL-60 [21]): 17.69%
Activity (HL-60 [22]): 0.57%
Activity (HL-60 [23]): 36.09%
Activity (HL-60 [24]): Tde
Activity (HL-60 [25]): 24.1%
Activity (HL-60 [26]): 75.9%
Activity (HL-60 [27]): 33.5%
Activity (HL-60 [28]): 40.9%
